ChEMBL document CHEMBL1153776, “Synthesis and immunosuppressive activity of cyclolinopeptide A analogues containing homophenylalanine” (Eur J Med Chem, 2009)
The source made the active and inactive calls. No cut-off for these calls is given here. Non-standard residues stand in square brackets, D forms with d. Residues, ends and D or L forms follow the SMILES beside them. hPhe = N[C@@H](CCc1ccccc1)C(=O)O

Columns and labels:
Splenocyte [1] = assay: Immunosuppressive activity against sheep erythrocytes-induced humoral immune response in CBA mouse splenocyte assessed as inhibition antibody forming cells at 100 ug/ml after 4 days; assay type: functional; parameters: scale not given: the % may be the effect or the level left
Summary of the method: (§1)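 Donor CBA mice (12-week-old, both sexes) sensitized with 0.2 ml of 1% SRBC suspension; spleens harvested four days later, erythrocytes lysed with 0.83% ammonium chloride. Splenocytes (5 ×10⁶/ml/well) cultured with SRBC (0.1 ml of 0.005% suspension) plus peptides (DMSO, then medium). After four days, antibody-forming cells counted; mean AFC numbers from quadruplicate wells ± SE.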

T-cell = assay: Immunosuppressive effect on CBA mouse T cells assessed as inhibition of mitogen-induced proliferation at 100 ug/ml after 3 days by MTT assay; assay type: functional, cell-based
Splenocyte [2] = assay: Immunosuppressive activity against sheep erythrocytes-induced humoral immune response in CBA mouse splenocyte assessed as inhibition antibody forming cells after 4 days; assay type: functional, cell-based; summary of the method: as §1
B = assay: Immunosuppressive effect on CBA mouse B cells assessed as inhibition of mitogen-induced proliferation after 3 days by MTT assay; assay type: functional, cell-based
[3] = Toxicity in mouse WEHI164 clone 13 cells at 100 ug/ml after 24 hrs by MTT assay; settings: wehi-164, 24 h
Summary of the method: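 WEHI 164.13 cells exposed 24 h to peptides (DMSO then culture medium) or DMSO control solutions. Viability measured by MTT colorimetric method and expressed as percentage of OD relative to matching solvent dilutions (taken as 100%). Student's t-test for statistics.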

SMILES	Activity (Splenocyte [1]) [%]	Activity (T-cell)	Activity (Splenocyte [2])	Activity (B)	Activity [3] [%]
CC[C@H](C)[C@@H]1NC(=O)[C@H](CC(C)C)NC(=O)[C@H](Cc2ccccc2)NC(=O)[C@H](CCc2ccccc2)NC(=O)[C@@H]2CCCN2C(=O)[C@@H]2CCCN2C(=O)[C@H](C(C)C)NC(=O)[C@H](CC(C)C)NC(=O)[C@H]([C@@H](C)CC)NC1=O (cyclo(FLIILVPP[hPhe]))	94.5	Active	–	–	–
CC[C@H](C)[C@@H]1NC(=O)[C@H](CC(C)C)NC(=O)[C@H](CCc2ccccc2)NC(=O)[C@H](CCc2ccccc2)NC(=O)[C@@H]2CCCN2C(=O)[C@@H]2CCCN2C(=O)[C@H](C(C)C)NC(=O)[C@H](CC(C)C)NC(=O)[C@H]([C@@H](C)CC)NC1=O (cyclo(IILVPP[hPhe][hPhe]L))	–	–	Active	Active	–
CC[C@H](C)[C@@H]1NC(=O)[C@H](CC(C)C)NC(=O)[C@H](CCc2ccccc2)NC(=O)[C@H](Cc2ccccc2)NC(=O)[C@@H]2CCCN2C(=O)[C@@H]2CCCN2C(=O)[C@H](C(C)C)NC(=O)[C@H](CC(C)C)NC(=O)[C@H]([C@@H](C)CC)NC1=O (cyclo(F[hPhe]LIILVPP))	92	–	–	Active	47.19
